The results in this text go back to ChEMBL document CHEMBL1121880, “Synthesis and antiviral activity of 5-[(cyanomethylene)oxy]-2'-deoxyuridine” (J Med Chem, 1981).

Holding throughout (format): functional, cell-based
Common to all, as to conditions: Oryctolagus cuniculus

Test [1] has as its system PRK. Put plainly: Concentration required to reduce HSV-2 induced cytopathogenicity by 50% in primary rabbit kidney (PRK) cells; 10-150. Background: Cytopathic effects are the visible damage that an infection or toxin causes in cultured cells.
In test [2] the test system is PRK. Put plainly: Concentration required to inhibit incorporation of [Me-3H]-dThd into DNA of primary rabbit kidney (PRK) cells by 50%. The gist of the method:
(§1)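 Uninfected primary rabbit kidney cells; IC50 = concentration reducing incorporation of [Me-3H]dThd or [1',2'-3H]dUrd into host cell DNA by 50%.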

For test [3], the system named is PRK. Briefly: Concentration required to reduce HSV-1(KOS) induced cytopathogenicity by 50% was measured by the addition of [1,'2'-3H]dUrd. The gist of the method:
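HSV-1 (KOS) cytopathogenicity in PRK cells (100 CCID50 inoculum) with dThd or dUrd, unlabelled, added together with test compound at 100 μg/mL final, the highest level not itself inhibiting virus replication. CPE scored at 100% destruction in untreated infected controls; IC50 = concentration halving cytopathogenicity.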

Test [4] deals with PRK. Briefly: Concentration required to reduce HSV-1 induced cytopathogenicity by 50% in primary rabbit kidney (PRK) cells; 2-4.
The test system of test [5] is PRK. Put plainly: Concentration required to reduce HSV-1(KOS) induced cytopathogenicity by 50% was measured by the addition of [Me-3H]-dThd.
Test [6] deals with PRK. Briefly: Concentration required to inhibit incorporation of [1,'2'-3H]dUrd into DNA of primary rabbit kidney (PRK) cells by 50%. The procedure, abridged:
as §1

Test [7] has as its system PRK. Briefly: Concentration required to reduce HSV-1(KOS) induced cytopathogenicity by 50%. The procedure, abridged: (§2)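 PRK cell cultures infected with 100 CCID50 HSV-1 (KOS), then given varying compound concentrations right after virus adsorption, without added nucleoside.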
The subject of test [8] is PRK. Briefly: Compound was evaluated for antiviral activity in rabbit kidney cells infected with vaccinia virus.
Test [9] concerns PRK. Put plainly: Concentration required to reduce TK-HSV-1 (B2006) induced cytopathogenicity by 50% in primary rabbit kidney (PRK) cells.
Test [10] concerns PRK. Put plainly: Concentration required to reduce HSV-2 induced cytopathogenicity by 50% in primary rabbit kidney (PRK) cells; 7-40.
The subject of test [11] is PRK. Briefly: Concentration required to reduce HSV-1 induced cytopathogenicity by 50% in primary rabbit kidney (PRK) cells; 1-1.5.
Test [12] deals with PRK. Put plainly: Concentration required to reduce HSV-1(KOS) induced cytopathogenicity by 50% was measured. The gist of the method: as §2
Test [13] relates to PRK. Briefly: Concentration required to reduce HSV-1(KOS) induced cytopathogenicity in primary Rabbit by 50%. The procedure, abridged:
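Confluent primary rabbit kidney cell cultures inoculated with 100 CCID50 HSV-1 (KOS); varying compound concentrations added immediately after virus adsorption. Cytopathogenicity scored once virus-infected untreated controls reached 100% cell destruction; IC50 = concentration reducing cytopathogenicity by 50%.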

Test [14] deals with PRK. Briefly: Concentration required to reduce HSV-1(KOS) induced cytopathogenicity primary rabbit kidney by 50% was measured by the addition of [Me-3H]-dThd.
The subject of test [15] is PRK. Briefly: Concentration required to reduce HSV-1(KOS) induced cytopathogenicity primary rabbit kidney by 50% was measured by the addition of [1,'2'-3H]dUrd.
Test [16] concerns PRK. Put plainly: Concentration required to reduce HSV-2 induced cytopathogenicity by 50% in primary rabbit kidney (PRK) cells; 0.2-0.4.
The subject of test [17] is PRK. Put plainly: Concentration required to reduce HSV-1 induced cytopathogenicity by 50% in primary rabbit kidney (PRK) cells.
Test [18] concerns PRK. Briefly: Concentration required to reduce HSV-2 induced cytopathogenicity by 50% in primary rabbit kidney (PRK) cells; 2-4.
The subject of test [19] is PRK. Put plainly: Concentration required to reduce HSV-1 induced cytopathogenicity by 50% in primary rabbit kidney (PRK) cells; 4-10.

Each structure is given as a SMILES string. Values after ≈ are worked out from the molar mass of the structure shown. Where only a bound is given, the exact number is not on record here.

Take `N#CCOc1cn([C@H]2C[C@H](O)[C@@H](CO)O2)c(=O)[nH]c1=O`: the IC50 in [1] was 10 µg/mL (≈ 35.3 µM); in test [2], 400 µg/mL (≈ 1410 µM); in [3] it was over 400 µg/mL; in [4], 2 µg/mL (≈ 7.06 µM); in [5] it was over 400 µg/mL; in test [6] it was over 400 µg/mL. In addition, the IC50 in [7] is 1.5 µg/mL (≈ 5.3 µM); in test [8], 150 µg/mL (≈ 530 µM); in test [9], over 400 µg/mL.
In the case of `C#CCOc1cn([C@H]2C[C@H](O)[C@@H](CO)O2)c(=O)[nH]c1=O`, the IC50 is 19 µg/mL (≈ 67.3 µM) in [10]; 200 µg/mL (≈ 709 µM) in [2]; 40 µg/mL (≈ 142 µM) in test [3]; 400 µg/mL (≈ 1420 µM) in test [5]; 100 µg/mL (≈ 354 µM) in test [6]; 20 µg/mL (≈ 70.9 µM) in test [8]. For the same molecule, the IC50 was 1 µg/mL (≈ 3.54 µM) in [11], 0.7 µg/mL (≈ 2.48 µM) in test [12] and over 200 µg/mL in test [9].
Turning to `N#Cc1cn([C@H]2C[C@H](O)[C@@H](CO)O2)c(=O)[nH]c1=O`, the IC50 in [2] is over 400 µg/mL; in [6], 8 µg/mL (≈ 31.6 µM).
On to `O=c1[nH]c(=O)n([C@H]2C[C@H](O)[C@@H](CO)O2)cc1F` [FLOXURIDINE], for which the IC50 in [13] is 1 µg/mL (≈ 4.06 µM); in test [14], over 400 µg/mL; in [15], 10 µg/mL (≈ 40.6 µM).
For `O=c1[nH]c(=O)n([C@H]2C[C@H](O)[C@@H](CO)O2)cc1I` [IDOXURIDINE], the IC50 in [2] was found to be 1 µg/mL (≈ 2.82 µM); in [16], 0.2 µg/mL (≈ 0.565 µM); in test [6], 0.3 µg/mL (≈ 0.847 µM); in test [8], 0.4 µg/mL (≈ 1.13 µM); in [9] it was 200 µg/mL (≈ 565 µM); in test [17], 0.1 µg/mL (≈ 0.282 µM).
On to `Nc1ncnc2c1ncn2[C@@H]1O[C@H](CO)[C@@H](O)[C@@H]1O` [VIDARABINE], for which the IC50 was determined as 20 µg/mL (≈ 74.8 µM) in test [2]; 1 µg/mL (≈ 3.74 µM) in test [3]; 1 µg/mL (≈ 3.74 µM) in test [5]; 3 µg/mL (≈ 11.2 µM) in [18]; 7 µg/mL (≈ 26.2 µM) in [19]; 10 µg/mL (≈ 37.4 µM) in test [6]. Also, the figures for the IC50 in test [8], in [12] and in test [9] were 0.4 µg/mL (≈ 1.5 µM), 4 µg/mL (≈ 15 µM) and 10 µg/mL (≈ 37.4 µM), respectively.

A word on the IC50: it is the concentration that gives 50% inhibition. Read a low IC50 as inhibition by little substance.
